Test results reported in PMC11635510 (ACS Omega, 2024).
Entries after “also recorded” stand apart in the source; their conditions may differ.

Experiments:
AChE [1] = target: T1, AChE (Homo sapiens, UniProt P22303); assay: biochemical
BChE [2] = target: T2, BChE (Homo sapiens, UniProt P06276); assay: biochemical; format: biochemical; conditions: for fold better BChE inhibitory activity in comparison with positive control: vs donepezil (positive control)
GSK-3α mRNA = GSK-3α mRNA level by quantitative PCR in SH-SY5Y; format: cell-based; conditions: 25 μM
In short: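 Cells were exposed to test compound at 25 μM. Total RNA was extracted with RNX-plus reagent following the manufacturer's protocol, and transcript levels were then quantified by real-time PCR.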

GSK-3β mRNA = GSK-3β mRNA level by quantitative PCR in SH-SY5Y; format: cell-based
BChE [3] = target: T2, BChE; assay: Enzyme kinetic study; format: biochemical
In short: (§1)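 Inhibition type and Km taken from Lineweaver–Burk double-reciprocal plots. Ki derived from secondary plots of line slope versus inhibitor concentration and of 1/Vmax versus inhibitor concentration. Cholinesterase activity was measured by a modified Ellman method.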

[4] = tested on: SH-SY5Y neuroblastoma cell line; assay: Toxicity assay on SH-SY5Y; format: cell-based; conditions: concentrations below 50 μM; 72 h; MTT
In short: (§2)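 SH-SY5Y cells were cultured in DMEM/F12 with 15% fetal bovine serum, 100 units/mL penicillin and 100 μg/mL streptomycin. Viability was read by MTT after 72 h exposure to test compound. Results are mean ± SEM of five independent experiments, each in triplicate; p < 0.05 was taken as significant.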

[5] = Toxicity assay on SH-SY5Y; format: cell-based; conditions: human, SH-SY5Y neuroblastoma cells
In short: as §2

AChE [6] = target: T1, AChE; assay: Enzyme kinetic study; format: biochemical
In short: as §1

T1 sequence (P22303 32-614): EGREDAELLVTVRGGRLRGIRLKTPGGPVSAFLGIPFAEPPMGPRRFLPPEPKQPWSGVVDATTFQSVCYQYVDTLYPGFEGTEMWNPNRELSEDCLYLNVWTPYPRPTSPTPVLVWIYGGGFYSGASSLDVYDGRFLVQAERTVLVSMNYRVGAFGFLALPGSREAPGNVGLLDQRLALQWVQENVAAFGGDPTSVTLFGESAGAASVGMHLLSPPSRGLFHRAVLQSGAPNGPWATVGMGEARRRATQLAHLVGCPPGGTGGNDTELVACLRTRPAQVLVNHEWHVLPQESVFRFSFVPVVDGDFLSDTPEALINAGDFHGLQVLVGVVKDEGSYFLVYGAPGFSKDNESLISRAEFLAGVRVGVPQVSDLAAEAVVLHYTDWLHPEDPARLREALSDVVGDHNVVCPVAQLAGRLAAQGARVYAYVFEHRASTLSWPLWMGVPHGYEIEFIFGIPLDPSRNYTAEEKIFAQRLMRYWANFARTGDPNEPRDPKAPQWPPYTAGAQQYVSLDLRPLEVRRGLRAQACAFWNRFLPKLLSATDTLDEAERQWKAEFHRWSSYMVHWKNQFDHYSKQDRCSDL
T2 sequence (P06276 29-602, species assumed): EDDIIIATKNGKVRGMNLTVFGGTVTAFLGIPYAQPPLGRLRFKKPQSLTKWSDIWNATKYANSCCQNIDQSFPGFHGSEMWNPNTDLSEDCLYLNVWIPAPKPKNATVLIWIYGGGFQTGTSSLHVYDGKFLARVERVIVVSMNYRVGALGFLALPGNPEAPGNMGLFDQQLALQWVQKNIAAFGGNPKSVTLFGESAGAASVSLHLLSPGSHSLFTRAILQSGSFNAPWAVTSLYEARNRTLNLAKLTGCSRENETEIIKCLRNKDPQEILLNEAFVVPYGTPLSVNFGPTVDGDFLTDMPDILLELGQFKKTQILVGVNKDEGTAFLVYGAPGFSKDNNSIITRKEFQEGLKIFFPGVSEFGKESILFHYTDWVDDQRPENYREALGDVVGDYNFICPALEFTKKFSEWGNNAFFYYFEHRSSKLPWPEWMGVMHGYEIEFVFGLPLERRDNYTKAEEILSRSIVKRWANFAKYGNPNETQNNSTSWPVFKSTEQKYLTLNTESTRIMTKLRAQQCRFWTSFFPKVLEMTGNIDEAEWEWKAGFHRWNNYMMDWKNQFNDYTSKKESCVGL

For `O=C(NCc1ccc[n+](Cc2ccccc2)c1)c1ccc(CN2C(=O)c3ccccc3C2=O)cc1.[Br-]` [Compound 7a], the IC50 (AChE [1]) was 9710 ± 830 nM, the IC50 (BChE [2]) was 320 ± 60 nM and the “fold better BChE inhibitory activity in comparison with positive control” value (BChE [2]) was “around 33 fold”.
With `O=C(NCc1ccc[n+](Cc2ccccc2F)c1)c1ccc(CN2C(=O)c3ccccc3C2=O)cc1` [Compound 7b] the IC50 (AChE [1]) was 1190 ± 450 nM and the IC50 (BChE [2]) was 310 ± 20 nM.
With `O=C(NCc1ccc[n+](Cc2cccc(F)c2)c1)c1ccc(CN2C(=O)c3ccccc3C2=O)cc1.[Cl-]` [Compound 7c] the “effect on the mRNA level of GSK3α” value (GSK-3α mRNA) was “no noticeable effect”, the IC50 (AChE [1]) was 3980 ± 210 nM and the “reduction of GSK-3β mRNA level” value (GSK-3β mRNA; 25 μM) was 25%. For the same molecule, the “mRNA level of GSK-3β” value (GSK-3β mRNA; 25 μM, relative to control group) was about 75%, the “effect on mRNA level of GSK-3β (in words)” value (GSK-3β mRNA; SH-SY5Y, compared to control group) was “decreased; also recorded: could reduce the mRNA level of GSK-3β” and the IC50 (BChE [2]) was 80 ± 10 nM. The “fold better BChE inhibitory activity in comparison with positive control” value (BChE [2]) was 132 fold, the Ki (BChE [3]) was 130 nM and the inhibition mode (BChE [3]; Lineweaver-Burk plot, BChE) was “mixed-type inhibition mode; also recorded: mixed inhibitor”. For the same molecule, the “toxicity on SH-SY5Y at fewer concentrations” value [4] was “did not exhibit any toxicity” and the viability at 72 h, 50 µM [5] was about 80%.
With `O=C(NCc1ccc[n+](Cc2ccc(F)cc2)c1)c1ccc(CN2C(=O)c3ccccc3C2=O)cc1` [Compound 7d] the IC50 (AChE [1]) was 11100 ± 1290 nM and the IC50 (BChE [2]) was 330 ± 10 nM.
`O=C(NCc1ccc[n+](Cc2cccc(Cl)c2)c1)c1ccc(CN2C(=O)c3ccccc3C2=O)cc1` [Compound 7f] showed an IC50 (AChE [1]) of 2660 ± 880 nM and an IC50 (BChE [2]) of 560 ± 190 nM.
`O=C(NCc1ccc[n+](Cc2cccc(Br)c2)c1)c1ccc(CN2C(=O)c3ccccc3C2=O)cc1` [Compound 7i] gave an IC50 (AChE [1]) of 2100 ± 490 nM and an IC50 (BChE [2]) of 150 ± 10 nM.
In the case of `O=C(NCc1ccc[n+](Cc2ccc(Br)cc2)c1)c1ccc(CN2C(=O)c3ccccc3C2=O)cc1.[Br-]` [Compound 7j], the IC50 (AChE [1]) is reported as 260 ± 70 nM, the Ki (AChE [6]) is reported as 940 nM and the “secondary inhibition constant (Kis)” value (AChE [6]; 1/Vmax vs inhibitor concentration, AChE) is reported as 4.29 µM. For the same molecule, the inhibition mode (AChE [6]; Lineweaver-Burk plot, AChE) was “mixed mode of inhibition; also recorded: mixed-type inhibition pattern”.
In the case of `O=C(NCc1ccc[n+](Cc2ccc([N+](=O)[O-])cc2)c1)c1ccc(CN2C(=O)c3ccccc3C2=O)cc1` [Compound 7l], the IC50 (AChE [1]) is reported as 5060 ± 2400 nM and the IC50 (BChE [2]) is reported as 20400 ± 2550 nM.
`CCCCC[n+]1cccc(CNC(=O)c2ccc(CN3C(=O)c4ccccc4C3=O)cc2)c1` [Compound 7p] showed an IC50 (AChE [1]) of 6290 ± 760 nM and an IC50 (BChE [2]) of 18600 ± 1210 nM.
`CC[n+]1cccc(CNC(=O)c2ccc(CN3C(=O)c4ccccc4C3=O)cc2)c1` [Compound 7q] gave an inhibition at 50 µM (AChE [1]; read-out: AChE % inhibition at 50 μM) of 33.6 ± 2.9% and an IC50 (BChE [2]) of 490 ± 40 nM.
